Measurements pooled from the literature.
Lines come from different studies, so protocols differ. pIC50, pKd, pKi: −log10 of the molar value.
ENAH: Protein enabled homolog (ENAH, UniProt Q8N8S7)
pknB: Serine/threonine-protein kinase PknB (pknB, Mycobacterium tuberculosis, UniProt P9WI81)
DPP4: Dipeptidyl peptidase 4 (DPP4, Homo sapiens, UniProt P27487)
1-deoxy-D-xylulose 5-phosphate reductoisomerase: 1-deoxy-D-xylulose 5-phosphate reductoisomerase (Mycobacterium tuberculosis, UniProt P9WNS1)

For `CC(=O)N[C@@H](Cc1ccccc1Cl)C(=O)N1CCC[C@H]1C(=O)N1CCC[C@H]1C(=O)N1CCC[C@H]1C(=O)N1CCC[C@H]1C(=O)N[C@H](C(=O)N[C@@H](CCC(=O)O)C(=O)N[C@@H](CC(=O)O)C(=O)N[C@@H](CCC(=O)O)C(=O)N[C@@H](C)C(N)=O)[C@@H](C)O`, the pKd was 5.46 (ENAH; binding, fluorescence).
`CC(C)(C)OC(=O)N1CCN(c2ccc(Nc3nccc(-c4ccccc4)n3)cc2C(F)(F)F)CC1` gave a pKi of < 5.23 (pknB; cell-free assay, inhibitor).
For `CC(C)[C@H](N)C(=O)N1CCC[C@H]1C(=O)N[C@H](C(=O)N1CCC[C@H]1C(=O)N[C@@H](CCCCN)C(=O)O)C(C)C`, the pIC50 was 3.98 (DPP4; enzyme activity, inhibitor, absorbance; pH 8).
`COc1cccc(-c2ccnc(Nc3ccc(N4CCN(C(=O)OC(C)(C)C)CC4)c(C(F)(F)F)c3)n2)c1` has a pKi of < 5.23 (pknB; cell-free assay, inhibitor).
With `CC(=O)N(O)CCC(c1ccc2c(c1)OCO2)P(=O)(O)O` (stereo not shown) the pIC50 was 5.82 (1-deoxy-D-xylulose 5-phosphate reductoisomerase; enzyme activity, inhibitor, absorbance; pH 7.5).
With `CC(=O)N[C@@H](CO)C(=O)N[C@@H](Cc1ccccc1)C(=O)N[C@@H](CCC(=O)O)C(=O)N[C@@H](Cc1ccccc1)C(=O)N1CCC[C@H]1C(=O)N1CCC[C@H]1C(=O)N1CCC[C@H]1C(=O)N1CCC[C@H]1C(=O)N[C@H](C(=O)N[C@@H](CCC(=O)O)C(=O)N[C@@H](CC(=O)O)C(=O)N[C@@H](CCC(=O)O)C(=O)N[C@@H](CC(C)C)C(N)=O)[C@@H](C)O` the pKd was 4.89 (ENAH; binding, fluorescence).
The pIC50 of `CC(=O)N(O)CCC(c1ccc(-c2cccnc2)cc1)P(=O)(O)O` (stereo not shown) is reported as 6.10 (1-deoxy-D-xylulose 5-phosphate reductoisomerase; enzyme activity, inhibitor, absorbance; pH 7.5).
For `CC(C)C[C@H](NC(=O)[C@@H]1CCCN1C(=O)[C@@H](NC(=O)[C@@H]1CCCN1C(=O)[C@@H](N)C(C)C)C(C)C)C(=O)O`, the pIC50 was 3.89 (DPP4; enzyme activity, inhibitor, absorbance; pH 8).
For `CC(=O)N(O)CCC(c1cc2ccccc2o1)P(=O)(O)O` (stereo not shown), the pIC50 was 5.02 (1-deoxy-D-xylulose 5-phosphate reductoisomerase; enzyme activity, inhibitor, absorbance; pH 7.5).
With `CC(C)[C@H](N)C(=O)N1CCC[C@H]1C(=O)N[C@H](C(=O)N1CCC[C@H]1C(=O)N[C@@H](CO)C(=O)O)C(C)C` the pIC50 was 4.03 (DPP4; enzyme activity, inhibitor, absorbance; pH 8).
